Among the data in ChEMBL document CHEMBL1127512 (J Med Chem, 1994) are Ratio, Ke and Ki values, retold here.

The target in assay [1] is Kappa-type opioid receptor (Cavia porcellus) (UniProt P41144). The assay can be described thus: (§1) Selectivity ratio of kappa opioid receptor to that of delta opioid receptor.
The target is the same in assay [2]. The assay can be described thus: (§2) Selectivity ratio of kappa opioid receptor to that of mu opioid receptor.
The target in assay [3] is Delta-type opioid receptor (Mus musculus) (UniProt P32300). Nature of the assay: (§3) Inhibitory concentration was tested on electrically stimulated mouse vas deferens using DADLE as delta opioid receptor agonist at 100 nM of the compound. The format is functional. In a few lines: (§4)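 Electrically stimulated guinea pig ileal longitudinal muscle (ethylketazocine, morphine) and mouse vas deferens (DADLE). Antagonist 100 nM preincubated 15 min before standard agonist testing. IC50 ratio = agonist IC50 with antagonist divided by control agonist IC50 in the same preparation. For the kappa line, Ke = [antagonist]/(IC50 ratio − 1).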
Chain of Delta-type opioid receptor (Mus musculus) (P32300 whole entry): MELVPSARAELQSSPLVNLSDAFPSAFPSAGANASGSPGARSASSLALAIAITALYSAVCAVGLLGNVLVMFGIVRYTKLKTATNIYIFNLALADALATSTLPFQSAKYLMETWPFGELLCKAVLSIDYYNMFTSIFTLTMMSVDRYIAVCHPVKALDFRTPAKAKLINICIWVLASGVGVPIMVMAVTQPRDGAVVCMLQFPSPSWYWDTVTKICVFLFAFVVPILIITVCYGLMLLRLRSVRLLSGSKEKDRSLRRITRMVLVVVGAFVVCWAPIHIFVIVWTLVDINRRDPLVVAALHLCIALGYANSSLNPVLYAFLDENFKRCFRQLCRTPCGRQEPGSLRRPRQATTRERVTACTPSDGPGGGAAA

Assay [4] deals with Mu-type opioid receptor (Cavia porcellus) (UniProt P97266). Nature of the assay: (§5) Inhibitory concentration was tested on electrically stimulated guinea pig ileal longitudinal muscle using Morphine as mu opioid receptor agonist at 100 nM of the compound. Type of assay: functional. In outline:
as §4

Assay [5] deals with Kappa-type opioid receptor (Cavia porcellus) (UniProt P41144). The assay can be described thus: (§6) Inhibitory concentration was tested on electrically stimulated guinea pig ileal longitudinal muscle using ethylketazocine as kappa opioid receptor agonist at 100 nM of the compound. Type of assay: functional. In a few lines: as §4
The target is the same in assay [6]. The assay can be described thus: (§7) Antagonist potency at a concentration of 100 nM. The format is functional. In outline:
as §4

The target in assay [7] is Mu-type opioid receptor (Cavia porcellus, UniProt P97266). Nature of the assay: The binding affinity against mu-opioid receptor using [3H]- DAMGO as radioligand. In outline:
(§8)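 Competition binding in guinea pig brain membranes against selective tritiated radioligands. Displacement of [3H]U69593 at kappa, [3H]DAMGO at mu, [3H]DPDPE at delta sites.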

Assay [8] has as its target Kappa-type opioid receptor (Cavia porcellus, UniProt P41144). Nature of the assay: The binding affinity on kappa-opioid receptor using [3H]- U-69,593 as radioligand. In a few lines:
as §8

A short description of assay [9]: as §5. Type of assay: functional. In outline:
as §4

Assay [10] can be described thus: as §6. Type of assay: functional. In outline:
as §4

A short description of assay [11]: as §3. Type of assay: functional. In a few lines:
as §4

Assay [12] has as its system Opioid receptors; delta & kappa. The assay can be described thus: Selectivity ratio of delta opioid receptor to that of kappa opioid receptor. The format is protein assay.
For assay [13], the target named is T1, Opioid receptors; mu & kappa (Homo sapiens) (UniProt P41145+P35372). Described as §2. The format is protein assay.
T1 sequence (P35372 whole entry, looked up): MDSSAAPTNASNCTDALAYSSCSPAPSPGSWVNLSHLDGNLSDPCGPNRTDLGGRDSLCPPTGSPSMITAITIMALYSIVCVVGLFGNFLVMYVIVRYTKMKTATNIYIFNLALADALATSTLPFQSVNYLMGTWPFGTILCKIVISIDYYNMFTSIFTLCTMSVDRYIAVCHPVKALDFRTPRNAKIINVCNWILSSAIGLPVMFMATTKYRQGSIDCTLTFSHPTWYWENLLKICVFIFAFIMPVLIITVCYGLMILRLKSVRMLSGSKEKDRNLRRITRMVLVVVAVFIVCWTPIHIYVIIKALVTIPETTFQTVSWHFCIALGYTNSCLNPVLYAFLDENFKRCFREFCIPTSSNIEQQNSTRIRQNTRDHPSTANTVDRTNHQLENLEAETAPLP
T1 sequence (P41145 whole entry, looked up): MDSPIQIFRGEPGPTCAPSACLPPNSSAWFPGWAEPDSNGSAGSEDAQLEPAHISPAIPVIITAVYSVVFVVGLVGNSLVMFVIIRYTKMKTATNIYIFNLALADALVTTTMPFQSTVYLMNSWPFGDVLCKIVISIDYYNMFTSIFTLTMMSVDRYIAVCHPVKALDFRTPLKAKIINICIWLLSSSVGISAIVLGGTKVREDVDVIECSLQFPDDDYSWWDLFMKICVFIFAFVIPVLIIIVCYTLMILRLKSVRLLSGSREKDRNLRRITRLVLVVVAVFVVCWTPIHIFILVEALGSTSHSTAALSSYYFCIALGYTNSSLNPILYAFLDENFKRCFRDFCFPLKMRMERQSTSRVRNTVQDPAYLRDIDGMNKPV
In assay [14] the target is T1, Opioid receptors; mu & kappa (Homo sapiens). The assay can be described thus: Selectivity ratio of mu opioid receptor to that of kappa opioid receptor. Type of assay: protein assay.
The nature of assay [15]: as §7. Type of assay: functional. In a few lines: as §4
Assay [16] concerns the target Opioid receptors; delta & kappa (Homo sapiens) (UniProt P41145+P41143). The assay is described as §1. Type of assay: protein assay.

Chain of Kappa-type opioid receptor (Cavia porcellus) (P41144 whole entry): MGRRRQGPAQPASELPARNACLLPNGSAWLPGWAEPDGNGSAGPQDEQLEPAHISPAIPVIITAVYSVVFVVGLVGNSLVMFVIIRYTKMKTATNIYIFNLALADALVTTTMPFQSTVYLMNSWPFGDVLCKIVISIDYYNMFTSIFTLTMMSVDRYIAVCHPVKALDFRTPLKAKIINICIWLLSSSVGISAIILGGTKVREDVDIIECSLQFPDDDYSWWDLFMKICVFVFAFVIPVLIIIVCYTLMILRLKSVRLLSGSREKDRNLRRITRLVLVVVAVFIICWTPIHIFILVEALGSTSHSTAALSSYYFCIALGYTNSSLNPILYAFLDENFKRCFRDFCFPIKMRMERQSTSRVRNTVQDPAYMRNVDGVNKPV
Chain of Kappa-type opioid receptor (P41144 whole entry): as above
Chain of Opioid receptors; delta & kappa (Homo sapiens) (P41143 whole entry, looked up): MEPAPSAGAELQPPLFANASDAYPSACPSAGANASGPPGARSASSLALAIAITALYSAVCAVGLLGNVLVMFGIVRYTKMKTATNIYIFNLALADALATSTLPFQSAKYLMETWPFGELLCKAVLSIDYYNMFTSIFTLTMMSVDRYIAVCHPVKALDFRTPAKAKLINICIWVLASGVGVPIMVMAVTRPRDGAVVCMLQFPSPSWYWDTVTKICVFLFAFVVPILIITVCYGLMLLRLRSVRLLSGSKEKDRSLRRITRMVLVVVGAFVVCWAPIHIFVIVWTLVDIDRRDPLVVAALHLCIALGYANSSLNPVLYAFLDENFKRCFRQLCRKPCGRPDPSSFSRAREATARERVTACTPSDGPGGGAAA
Chain of Opioid receptors; delta & kappa (Homo sapiens) (P41145 whole entry, looked up): as the sequence (P41145 whole entry, looked up) above
Chain of Mu-type opioid receptor (Cavia porcellus) (P97266 whole entry): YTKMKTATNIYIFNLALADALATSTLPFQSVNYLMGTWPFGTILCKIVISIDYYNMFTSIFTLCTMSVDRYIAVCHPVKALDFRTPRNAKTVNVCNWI
Chain of Mu-type opioid receptor (P97266 whole entry): as above

Turning to `Oc1ccc2c3c1O[C@H]1c4[nH]c5c(c4C[C@@]4(O)[C@@H](C2)N(CCc2ccccc2)CC[C@]314)C[C@@]1(O)[C@H]2Cc3ccc(O)c4c3[C@@]1(CCN2CC1CC1)[C@H]5O4`, the Ratio in assay [1] amounted to 181; in assay [2], 24; in assay [3], 2.4; in assay [4] it was 1.8; in assay [5], 44. The molecule also had a Ke in [6] of 2.4 nM.

Turning to `CCN1CC[C@]23c4c5ccc(O)c4O[C@H]2c2[nH]c4c(c2C[C@@]3(O)[C@H]1C5)C[C@@]1(O)[C@H]2Cc3ccc(O)c5c3[C@@]1(CCN2CC1CC1)[C@H]4O5`, the Ratio in assay [1] was determined as 3.5; in [2] it was 14; in [3], 6.3; in assay [4], 1.6; in assay [5] it was 22. The molecule further returned a Ke in assay [6] of 4.7 nM.

As to `NCC(=O)N1CC[C@]23c4c5ccc(O)c4O[C@H]2c2[nH]c4c(c2C[C@@]3(O)[C@H]1C5)C[C@@]1(O)[C@H]2Cc3ccc(O)c5c3[C@@]1(CCN2CC1CC1)[C@H]4O5`, the Ratio in [1] amounted to 5.4; in [2] it was 8.4; in [3], 2.2; in [4] it was 1.4; in assay [5], 11.8. Also, the Ke in [6] was found to be 9.3 nM.

`CCCCCN1CC[C@]23c4c5ccc(O)c4O[C@H]2c2[nH]c4c(c2C[C@@]3(O)[C@H]1C5)C[C@@]1(O)[C@H]2Cc3ccc(O)c5c3[C@@]1(CCN2CC1CC1)[C@H]4O5`: the Ratio in [1] stood at 8.7; in [2] it was 8.7; in assay [3] it was 3.1; in assay [4], 3.1; in assay [5], 27. In [6], this molecule gave a Ke of 3.8 nM.

On to `NCC(=O)NCC(=O)N1CC[C@]23c4c5ccc(O)c4O[C@H]2c2[nH]c4c(c2C[C@@]3(O)[C@H]1C5)C[C@@]1(O)[C@H]2Cc3ccc(O)c5c3[C@@]1(CCN2CC1CC1)[C@H]4O5`, for which the figures for the Ki in assay [7] and in [8] were 66 nM and 21 nM, respectively. Also, the Ratio was 2 in assay [9]; 9.6 in [10]; 0.67 in assay [11]; above 15 in assay [12]; 4.8 in [13]; 3 in assay [14]. In [15], this molecule yielded a Ke of 11.7 nM.

Regarding `NCCN1CC[C@]23c4c5ccc(O)c4O[C@H]2c2[nH]c4c(c2C[C@@]3(O)[C@H]1C5)C[C@@]1(O)[C@H]2Cc3ccc(O)c5c3[C@@]1(CCN2CC1CC1)[C@H]4O5`, the Ki in assay [7] came to 46 nM; in assay [8], 3.4 nM. Besides, the Ratio in assay [9] came to 1.6; in assay [10], 20; in [11], 1.9; in assay [12], 41; in assay [13], 12.5; in assay [16] it was 10. Moreover, the Ratio in assay [14] was found to be 14. Also, the Ke in [15] amounted to 5.1 nM.

Turning to `N=C(N)NCCN1CC[C@]23c4c5ccc(O)c4O[C@H]2c2[nH]c4c(c2C[C@@]3(O)[C@H]1C5)C[C@@]1(O)[C@H]2Cc3ccc(O)c5c3C1(CCN2CC1CC1)[C@H]4O5`, the values for the Ki in assay [7] and in [8] were 50 nM and 0.59 nM, respectively. Also, the Ratio in [9] amounted to 1.7; in assay [10], 27; in [11], 1; in [12], 63; in assay [13] it was 15; in [16], 27. In assay [14], the Ratio turned out to be 85. The Ke in assay [15] was found to be 3.8 nM.

In assay [15], `Oc1ccc2c3c1O[C@H]1c4[nH]c5c(c4C[C@@]4(O)[C@@H](C2)N(CC2CC2)CC[C@]314)C[C@@]1(O)[C@H]2Cc3ccc(O)c4c3[C@@]1(CCN2CC1CC1)[C@H]5O4` gave a Ke of 0.55 nM.

For the molecule `Oc1ccc2c3c1O[C@H]1c4[nH]c5c(c4C[C@@]4(O)[C@@H](C2)NCC[C@]314)C[C@@]1(O)[C@H]2Cc3ccc(O)c4c3[C@@]1(CCN2CC1CC1)[C@H]5O4`, the Ratio is 4.8 in [1]; 22 in assay [2]; 8.5 in [3]; 1.9 in assay [4]; 41 in assay [5]. For the same molecule, the Ke in [6] was found to be 2.5 nM.

`O=C(NCCN1CC[C@]23c4c5ccc(O)c4O[C@H]2c2[nH]c4c(c2C[C@@]3(O)C1=C5)C[C@@]1(O)[C@H]2Cc3ccc(O)c5c3[C@@]1(CCN2CC1CC1)[C@H]4O5)OCc1ccccc1`: the Ratio in [9] stood at 4.5; in [10], 26; in assay [12], 325; in [13], 5.7; in [16], 5.7; in [14], 194. This molecule also displayed a Ke in [15] of 4 nM.

With `CC(=O)N1CC[C@]23c4c5ccc(O)c4O[C@H]2c2[nH]c4c(c2C[C@@]3(O)[C@H]1C5)C[C@@]1(O)[C@H]2Cc3ccc(O)c5c3[C@@]1(CCN2CC1CC1)[C@H]4O5`, the Ratio is 1.5 in [1]; 2.4 in assay [2]; 2.8 in assay [3]; 1.8 in assay [4]; 4.3 in assay [5]. This molecule also showed a Ke in assay [6] of 30.3 nM.

Regarding `CCCCN1CC[C@]23c4c5ccc(O)c4O[C@H]2c2[nH]c4c(c2C[C@@]3(O)[C@H]1C5)C[C@@]1(O)[C@H]2Cc3ccc(O)c5c3[C@@]1(CCN2CC1CC1)[C@H]4O5`, the inhibitory constant (Ki) in assay [7] came out at 73 nM; in assay [8], 0.04 nM. Further, the Ratio in assay [9] came to 1.8; in assay [10], 61; in [11], 1.9; in [14], 1820. In assay [15], this molecule registered a Ke of 1.7 nM.
